Reference: article PMC4489320 (Clinical Pharmacology in Drug Development, 2014)

What was measured:
[1] = system: healthy adults; assay: Thorough QT/QTc crossover study, Holter ECG recordings; type: in vivo, human
Outline: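 Three-period crossover in healthy adults (QTcF >450 ms excluded), with 14-day washouts and six Williams-square sequences. Dosing was placebo, a 0.1 mg/kg IV bolus over 30 s, or oral moxifloxacin 400 mg at Hour 1. ECGs came from 24-h Holter recordings read blind, with baseline the mean of −1, −0.5 and −0.25 h values. QTcI/QTcF/QTcB time-matched ddQTc was analysed by linear mixed-effect models with one-sided 95% CI.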

[2] = system: healthy adults; assay: Treatment-emergent adverse events; type: in vivo, human; settings: 0.1 mg/kg IV single dose
[3] = in vitro and in vivo studies; ref data on file; cited from earlier work

Molecule	number of subjects with QTcF intervals >450 but ≤480 milliseconds ([1]; healthy subjects, single dose)	percentage of subjects with QTcF intervals >450 but ≤480 milliseconds ([1]; healthy subjects, single dose) [%]	peak mean difference in dQTcI and dQTcF vs placebo ([1]; moxifloxacin 400 mg oral, 2 hours after administration (Hours 3 and 4))	lower bound of ddQTcF vs placebo at prespecified timepoints ([1]; moxifloxacin 400 mg oral, Hours 2, 3, 4 and 5)	lower bound of the one-sided 95% CI of ddQTcF vs placebo ([1]; moxifloxacin 400 mg oral, Hours 3 to 10 (2–9 hours after moxifloxacin dosing)) [milliseconds]	effects on heart rate, PR interval, or QRS interval ([1]; healthy subjects, 0.1 mg/kg IV single dose)	subjects with >30 milliseconds increase in QTcF ([1]; healthy subjects, single dose)	slope of linear relationship between ddQTcF and plasma concentration ([1]; linear mixed-effects model, P = 0.126, 90% CI (<−0.0005, 0.002), not statistically significant)	subjects with cardiac disorder TEAE [2]	severity of TEAEs ([2]; healthy subjects)	metabolism [3]
COc1c(N2C[C@@H]3CCCN[C@@H]3C2)c(F)cc2c(=O)c(C(=O)O)cn(C3CC3)c12 [moxifloxacin]	five	8.3	around 12 milliseconds	above 5 milliseconds	> 5						
peginesatide	0 subjects					no peginesatide-related effects	no subject	0.001	No subject	mild or moderate	negligible metabolism
